Converted amounts (≈) assume the structure as drawn. The source made the active and inactive calls. No cut-off for these calls is given here.
Legend:
[1] = system: P388; assay: In vivo cytotoxicity was determined against P388 mouse leukemia cells, (% treated / control) at 20 mg/kg (ip) administration; type: functional
How it was run: (§1)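 B6D2F1 mice, six per group, were implanted ip with 10⁶ P388 leukemia cells in 0.2 mL saline on day 0. Compound in saline/ethanol (6:1) was given ip at 20 mg/kg on days 1–5. Mice were followed until death. Mean survival time was compared with saline-treated controls and expressed as % T/C.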

[2] = system: Human alphaherpesvirus 1; assay: Tested for in vitro anti-HSV-1 activity; active; type: functional, organism-based
[3] = system: L1210; assay: Tested for cytotoxicity against murine L1210 cells in vitro; weak cytotoxicity; type: functional, cell-based; conditions: Mus musculus
[4] = system: Vero; assay: Dose to inhibit plaque formation in vero cells infected with herpes simplex virus type-1 (HSV-1,strainJLJ) was determined relative to acyclovir; value ranges from 0.1-1.0 ug/mL; type: functional; conditions: Chlorocebus sabaeus, read-out: ID50 (the source's name)
[5] = system: Vero; assay: Dose to inhibit plaque formation in vero cells infected with herpes simplex virus type-1 (HSV-1,strainJLJ) was determined; type: functional; conditions: Chlorocebus sabaeus, read-out: ID50 (the source's name)
How it was run: (§2)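 HSV-1 plaque-reduction assay in Vero cell monolayers. After 1-h virus adsorption at 37 °C, cells were overlaid with 1% agarose in E-MEM with 2% FBS containing the compound at 0.1, 1.0 and 10 μg/mL. Neutral red staining followed 4 days at 37 °C in 5% CO2, then plaques were counted. ID50 is the concentration cutting plaque number by 50%. The experiment was run once.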

[6] = species: Mus musculus; assay: Percent survival of L1210 cells in suspension was determined after a dose of 10 ug/mL in mouse; type: functional
How it was run: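 L1210 suspension cultures in Fischer's medium with 10% heat-inactivated horse serum, 37 °C, 5% CO2. Compound was added from ethanol, water or ethanol/water at final 50, 10 or 1 μg/mL. Cells were counted by Coulter counter after 48 h. % survival = (T48−T0)/(C48−C0)×100 versus untreated controls, given as mean ± SD (n = 3).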

[7] = system: L1210; assay: In vitro cytotoxicity was determined against L1210 leukemia cell from mouse.; type: functional; conditions: read-out: ED50 (the source's name)
How it was run: (§3)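 Mouse L1210 cells were grown in suspension in Fischer's medium with 10% heat-inactivated horse serum at 37 °C, 5% CO2, seeded at 10⁵ cells/mL. Compound was added from ethanol, water or ethanol/water at final 50, 25, 10, 5.0, 2.5 and 1 μg/mL. Cells were counted by Coulter counter at 48 h, in triplicate. % survival = (T48−T0)/(C48−C0)×100; ED50 is the 50% survival reduction.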

[8] = Inhibition constant was determined for the facilitated transport of [[…]]-thymidine by murine erythrocyte NBMPR-sensitive nucleoside transporter.; type: functional, Mus musculus
How it was run: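 Murine erythrocytes; facilitated uptake of [3H]thymidine through the NBMPR-sensitive nucleoside transporter. Extracellular [3H]thymidine sampled at various times after exposure and counted by liquid scintillation. Ki taken as the inhibition constant for this transport. Values are generally the mean of two determinations (range), with some n = 1 and the 2'-deoxyuridine reference n = 3.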

[9] = system: P388; assay: In vivo cytotoxicity was determined against P388 mouse leukemia cells expressed as % treated/control; type: functional; how it was run: as §1
[10] = system: Vero; assay: Dose to inhibit plaque formation in vero cells infected with herpes simplex virus type 1 (HSV-1,strainJLJ) was determined; type: functional; conditions: Chlorocebus sabaeus, read-out: ID50 (the source's name); how it was run: as §2
[11] = system: L1210; assay: In vitro cytotoxicity was determined against L1210 leukemia cells from mouse; type: functional; conditions: read-out: ED50 (the source's name); how it was run: as §3

| Compound | IC50 [5] | Survival [6] | Ki [8] | other results |
| --- | --- | --- | --- | --- |
| O=c1[nH]cc(F)c(=O)[nH]1 [FLUOROURACIL] | – | – | – | T/C [1]: >135% |
| O=c1[nH]c(=O)n([C@H]2C[C@H](O)[C@@H](CO)O2)cc1/C=C/Br | – | – | – | Activity [2]: Active |
| O=c1[nH]c(=O)n([C@H]2C[C@H](O)[C@@H](CO)O2)cc1C(O)CCl (some centres not stated) | – | – | – | Cyotoxicity [3]: weak cytotoxicity; IC50 [4]: 1 µg/mL (≈ 3.26 µM) |
| O=c1[nH]c(=O)n([C@@H]2O[C@H](CO)[C@@H](O)[C@H]2F)cc1C(O)CI (some centres not stated) | > 100 µg/mL | 93% | – | – |
| COC(CBr)c1cn([C@H]2C[C@H](O)[C@@H](CO)O2)c(=O)[nH]c1=O (some centres not stated) | – | – | – | Cyotoxicity [3]: weak cytotoxicity; IC50 [4]: 1 µg/mL (≈ 2.74 µM) |
| COC(CI)c1cn([C@H]2C[C@H](O)[C@@H](CO)O2)c(=O)[nH]c1=O (some centres not stated) | 0.1 µg/mL (≈ 0.243 µM) | 42% | 35 µM | EC50 [7]: 6 µg/mL (≈ 14.6 µM); T/C [9]: 114% |
| O=c1[nH]c(=O)n([C@H]2C[C@H](O)[C@@H](CO)O2)cc1C(O)CBr (some centres not stated) | – | – | – | Cyotoxicity [3]: weak cytotoxicity; IC50 [4]: 1 µg/mL (≈ 2.85 µM) |
| O=c1[nH]c(=O)n([C@H]2C[C@H](O)[C@@H](CO)O2)cc1CCCl | – | – | – | Activity [2]: Active |
| COC(CI)c1cn(C2O[C@H](CO)[C@@H](O)[C@H]2O)c(=O)[nH]c1=O (some centres not stated) | > 100 µg/mL | 108% | – | – |
| O=c1[nH]c(=O)n([C@H]2C[C@H](O)[C@@H](CO)O2)cc1C(O)CI (some centres not stated) | > 10 µg/mL | 52% | 155 µM | EC50 [7]: 10.5 µg/mL (≈ 26.4 µM); T/C [9]: 98% |
| O=c1ccn([C@H]2C[C@H](O)[C@@H](CO)O2)c(=O)[nH]1 [DEOXYURIDINE] | – | – | 125 µM | – |
| C=Cc1cn([C@@H]2O[C@H](CO)[C@@H](O)[C@H]2F)c(=O)[nH]c1=O | 0.1 µg/mL (≈ 0.367 µM) | 87% | – | – |
| O=c1[nH]c(=O)n(C2O[C@H](CO)[C@@H](O)[C@H]2O)cc1C(O)CI (some centres not stated) | > 100 µg/mL | 87% | – | – |
| Nc1nc2c(ncn2COCCO)c(=O)[nH]1 [ACYCLOVIR] | – | – | – | IC50 [10]: 0.01 µg/mL (≈ 0.0444 µM) |
| N[C@@H](Cc1ccc(N(CCCl)CCCl)cc1)C(=O)O [MELPHALAN] | – | – | – | EC50 [11]: 0.15 µg/mL (≈ 0.491 µM) |
| COC(CI)c1cn([C@@H]2O[C@H](CO)[C@@H](O)[C@H]2F)c(=O)[nH]c1=O (some centres not stated) | > 100 µg/mL | 97% | – | – |
| COCC(O)c1cn([C@H]2C[C@H](O)[C@@H](CO)O2)c(=O)[nH]c1=O (some centres not stated) | > 10 µg/mL | 37% | 610 µM | EC50 [7]: 12 µg/mL (≈ 39.7 µM); T/C [9]: 103% |
| O=c1[nH]c(=O)n([C@H]2C[C@H](O)[C@@H](CO)O2)cc1/C=C/I | < 0.1 µg/mL | – | 25 µM | – |
| O=c1nc2c(cn1[C@H]1C[C@H](O)[C@@H](CO)O1)C(O)CO2 (some centres not stated) | > 100 µg/mL | 103% | 8000 µM | – |
| O=c1[nH]c(=O)n(C2CC(O)C(CO)O2)cc1C(O)C(I)I (configuration not stated) | > 10 µg/mL | 2% | 220 µM | EC50 [7]: 0.77 µg/mL (≈ 1.47 µM); T/C [9]: 112% |
